This is a sample that favours compounds with a hit; in the whole collection about 3.5% have one here.
PAFAH1B3 FP inh – blocks human PAF acetylhydrolase 1B catalytic subunit 3; Q15102; recombinant PAFAH1B3, FP-rhodamine probe, fluorescence polarization; inhibition, % at 3.39 µM; 340,000 tested, 0.28% active; AID 492972;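 active means inhibition above the screen-wide average of all tested compounds plus 3 SD, cut at about 25% in these data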;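 further: 0% = enzyme with DMSO only and 100% = wells lacking PAFAH1B3 protein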
Target sequence (Q15102 whole entry, looked up): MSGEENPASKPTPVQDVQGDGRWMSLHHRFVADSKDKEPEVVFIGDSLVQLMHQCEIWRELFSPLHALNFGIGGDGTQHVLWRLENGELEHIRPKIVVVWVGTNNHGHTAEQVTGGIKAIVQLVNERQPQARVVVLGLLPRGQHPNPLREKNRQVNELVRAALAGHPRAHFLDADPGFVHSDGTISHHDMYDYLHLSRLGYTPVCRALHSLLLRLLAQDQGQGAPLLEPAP
PREPL inh – inhibitors of human prolyl oligopeptidase-like enzyme PREPL; 320,000 tested, 0.68% active; AID 2751; recombinant PREPL, fluorescence polarization activity-based probe; inhibition, % at 5.96 µM; in the data active means inhibition above about 43%;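 further: 0% = enzyme with DMSO and 100% = wells lacking enzyme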
pPAFAH FP inh – inhibitors of human plasma PAF acetylhydrolase (pPAFAH). Q13093. recombinant pPAFAH, FP-rhodamine probe fluorescence polarization. inhibition, % at 3.39 µM. 330,000 tested, 1.5% active;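 active means inhibition above the mean inhibition across the screen plus 3 SD, cut at about 25% in these data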;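 further: inhibitors block binding of the rhodamine activity-based probe so polarization drops; 0% = enzyme with DMSO and 100% = wells lacking pPAFAH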
PAFAH2 inh – PAFAH2 (human) inhibition | recombinant PAFAH2, FP-rhodamine activity probe, fluorescence polarization | inhibition, % at 3.39 µM | 340,000 tested, 0.99% active | AID 492956;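 active means inhibition above the mean over all tested compounds plus 3 SD, cut at about 30% in these data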;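 further: inhibitors block probe labeling of enzyme so polarization drops; 0% = enzyme with DMSO and 100% = wells lacking PAFAH2 protein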
Apaf-1 inh – blocks human Apaf-1 apoptosome activity; AID 489030; 330,000 tested, 0.71% active; O14727; inhibition, % at 20 µM; reconstituted apoptosome caspase-3 activity, DEVD-Rh110 fluorescence; active means inhibition of at least 40% at 20 µM;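 further: plate controls were DMSO wells for no effect and DEVD-CHO caspase inhibitor wells for full effect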
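System: reconstituted apoptosome with Apaf-1, cytochrome c, caspase-9, procaspase-3, dATP; Signal: Rh110 fluorescence intensity; Schedule: 30 min compound preincubation, 50 min activation, room temperature; Reagent: cytochrome c trigger plus (Z-DEVD)2-Rh110 caspase-3 substrate.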
PAFAH1B2 FP inh – PAFAH1B2 (human) inhibition | P68402 | recombinant PAFAH1B2, FP-rhodamine activity probe, fluorescence polarization | inhibition, % at 3.39 µM | 340,000 tested, 1.2% active | AID 492953;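 active means inhibition above the mean of all tested compounds plus 3 SD, cut at about 24% in these data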;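 further: 0% = enzyme with DMSO and 100% = wells lacking PAFAH1B2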
Target sequence (P68402 whole entry, looked up): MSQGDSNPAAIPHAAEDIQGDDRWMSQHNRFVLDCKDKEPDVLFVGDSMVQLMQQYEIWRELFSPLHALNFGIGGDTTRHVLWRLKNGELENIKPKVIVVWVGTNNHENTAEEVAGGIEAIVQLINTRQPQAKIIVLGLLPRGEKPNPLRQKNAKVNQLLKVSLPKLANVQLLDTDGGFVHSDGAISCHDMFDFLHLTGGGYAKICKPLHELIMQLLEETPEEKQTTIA
Active calls of the source: *; x = not tested or not shown.

SMILES	PAFAH1B3 FP inh	PREPL inh	pPAFAH FP inh	PAFAH2 inh	Apaf-1 inh	PAFAH1B2 FP inh
N#CCC(=O)Nc1sc2c(c1C(N)=O)CCCC2	3.2	20.2	32.7*	-4.5	8.7	-0.5
O=C(Nc1c(C(=O)N2CCOCC2)cnn1-c1ccccc1)c1cccc(F)c1	10.1	24.2	12.4	0.8	9.3	1.6
Cc1cc(C)c(NC(=O)CNC(=O)COC(=O)/C=C/c2cccs2)c(C)c1	8.0	-0.7	26.8*	8.1	4.2	5.2
COc1ccc(CCNC(=O)COC(=O)/C=C/c2cccc(F)c2)cc1	7.0	13.6	6.8	23.9	-0.3	7.9
CC1Cc2cc(/C=C3/SC(=S)NC3=O)ccc2O1 (centres undefined)	7.7	7.9	4.3	8.0	-12.8	12.0
O=C(NCCS(=O)(=O)c1ccc(Br)cc1)c1ccc(Cl)cc1	-1.9	-17.4	5.4	4.7	3.0	28.3*
Cc1nc(-c2cc(C#N)c(Sc3ccc(Cl)cc3Cl)nc2C)cs1	1.2	6.0	0.1	-11.0	-7.3	-1.5
CCOc1ccc(NS(=O)(=O)c2ccc(C(=O)N3CC(C)OC(C)C3)cc2)cc1 (centres undefined)	6.2	13.5	29.3*	-3.2	9.7	-3.4
COc1ccc(C2=NN(c3ccc(C(=O)O)cc3)C(c3ccc(OC)c(OC)c3)C2)cc1 (centres undefined)	17.9	5.7	26.9*	14.3	3.1	7.6
CCN(CC)CCCN1C=C2C(=O)C(C)(OC(=O)CCC(=O)OC)C(=O)C=C2C=C1C1CC1 (centres undefined)	14.8	8.1	3.0	5.3	38.9	-1.0
O=C(COC(=O)COc1ccccc1)NC12CC3CC(CC(C3)C1)C2	-2.2	-3.8	12.5	2.3	-0.4	25.1*
COc1cc(N/C=C(\C(C)=O)c2ccccc2)cc(OC)c1	4.5	-2.1	30.9*	-6.7	-0.4	-2.5
CC(C)CN1CC(C)C(=O)N(c2ccccc2)C1=O (centres undefined)	5.5	x	x	17.0	x	5.9
CCCN1CCC(=O)N(CCO)CC1	3.4	-3.1	-3.5	0.6	1.0	0.4
O=S(=O)(Nc1nc(-c2ccccc2)cs1)c1cc(Cl)ccc1Cl	-6.5	11.3	28.0*	21.2	-13.8	-3.3
CCCCCCSc1cccc(-c2nc3cc(C)ccn3c2NC2CCCCC2)c1	7.6	12.1	6.4	-3.6	20.7	-2.1
COc1ccc(NS(=O)(=O)c2ccc(NC(C)=O)cc2)nn1	x	3.8	3.5	x	-8.5	x
CCc1cc(=O)oc2cc(C)cc(OCC(=O)NC(Cc3ccc(Cl)cc3)C(=O)O)c12 (centres undefined)	6.3	0.5	4.0	7.2	-3.2	25.4*
CCn1c(CSc2nnc3ccccn23)nc2cc(C(=O)O)ccc21	43.9*	22.8	25.8*	60.1*	3.6	49.1*
O=C(c1cccc(NS(=O)(=O)c2cccc(F)c2)c1)N1CCCC1	3.4	x	x	3.9	-10.7	-0.6
COc1cc(OC)c(NC(=O)CCCNC(=O)Cn2cnc3sc(C)c(C)c3c2=O)cc1Cl	2.6	14.5	-0.6	3.4	1.3	5.3
Cc1ccc(-c2nn3c(C)nnc3c3ccccc23)cc1S(=O)(=O)NC(C)(C)CO	11.5	27.0	1.6	16.5	39.3	7.5
O=C(c1cccc(Br)c1)N1CCCc2ccccc21	-4.0	4.5	-3.3	-8.8	5.0	4.4
CCOC(=O)c1ccc(NC(=O)C2(c3ccc(Cl)cc3)CCCC2)cc1	-1.3	-4.5	-1.8	-8.9	9.2	29.3*
COc1cccc(CNc2nnnn2C)c1	13.0	-1.6	4.9	-1.2	-2.7	1.5
ClC1(Cl)CC1CSc1nnc(-c2ccncc2)o1 (centres undefined)	-2.5	-1.0	3.0	1.6	1.9	3.1
COc1ccc(Cl)cc1NC(=O)C(C)NC(c1ccccc1)c1ccccc1 (centres undefined)	6.1	-3.4	6.7	-8.0	5.4	1.9
CC(C)Cc1cc(C(=O)N2CCCC(CO)(Cc3ccc(F)cc3F)C2)n[nH]1 (centres undefined)	1.2	-1.4	1.1	-6.7	0.0	2.9
CC(NC(=O)C1CCCC1)c1ccc(Br)cc1 (centres undefined)	3.4	-3.9	1.8	2.7	-12.7	39.6*

High-throughput results as filed in PubChem.
